“Also recorded” adds a separate entry of the source. Like-named read-outs stand apart in the source and are kept apart here.
What was measured:
[1] = test system: 15N-Hdm2-ABD; assay: 2D 1H-15N HSQC NMR of 15N-Hdm2-ABD with Arf peptide; assay type: binding, human
In short: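 15N-Hdm2-ABD was expressed in E. coli in MOPS minimal medium with 15NH4Cl and purified. […] Combined shift perturbation: Δδ1H/15N = [(Δδ1HN)² + 0.0289·(Δδ15NH)²]^1/2, each difference taken as bound minus free.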

[2] = test system: Hdm2-ABD lacking the H1 and/or H2 segments; assay: CD co-assembly of A1-mini with Hdm2-ABD lacking H1 and/or H2 segments; assay type: binding, human; details: deletion of the H1 and/or H2 segments (Suppl. Fig. 1)
[3] = Sedimentation velocity AUC of the isolated polypeptide; assay type: physicochemical
In short: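 Sedimentation velocity was run at 50,000 rpm and 20 °C, with Rayleigh interference scans every 1 min. Samples were dialysed into 10 mM sodium phosphate pH 6.0 with 10 mM NaCl (150 mM for high ionic strength), and the dialysate was the reference. Analysis used c(s) with maximum-entropy regularisation (p = 0.7, n = 100), with s from main-peak integration and weight-average f/f0. c(M) came from c(s). c(s, f/f0) used an f/f0 grid of 1.2–2.2 and s of 0.1–5 S.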

[4] = test system: Arf-null NIH 3T3 mouse fibroblasts; assay: BrdU incorporation / cell cycle arrest assay after nuclear micro-injection; assay type: cell-based; details: peptide 2–4 mg/ml, BrdU 10 μM, 8 hours, 3 independent experiments
[5] = Structure in isolation; assay type: physicochemical; details: for structure in isolation: absence of oppositely charged partner
In short: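 Uniformly 13C/15N-labelled Hdm2-ABD (2 mM) was studied in 10 mM sodium phosphate, 10 mM NaCl, 0.01% azide, 6% D2O, pH 6.0, 25 °C. Backbone assignments came from HSQC, CT-HNCA, CT-HN(CO)CA, HNCACB and CBCA(CO)NH spectra, and side chains from C(CO)NH- and H(CCO)NH-TOCSY. 1H was referenced to external TSP, with 13C/15N referenced indirectly.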

[6] = Solubility; assay type: physicochemical; details: co-assemblies with Hdm2-ABD
[7] = test system: Mdm2; assay: Nucleolar co-localization with endogenous Mdm2 after nuclear micro-injection; assay type: cell-based, mouse; details: for cells with co-localization with Mdm2 in nucleoli: 0.5 mg/mL TR-A1-mini injected into nuclei, 4 hour recovery, anti-mdm2 2A10
[8] = cited from earlier work
[9] = Pulsed magnetic field gradient/diffusion NMR of free Hdm2-ABD; assay type: physicochemical; details: 1 mM 15N-Hdm2-ABD, 10 mM sodium phosphate, 10 mM NaCl, pH 6; dioxane standard
In short: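 Diffusion was recorded at 600 MHz on 1 mM 15N-Hdm2-ABD in 10 mM sodium phosphate, 10 mM NaCl, pH 6. A 15N-filtered BPP-MAXY-D sequence gave 1D spectra across gradient strengths of 1–60 G cm−1. Dioxane served as internal standard to normalise for solution conditions. Equivalent unfolded chain length was estimated from Rh = (2.21 ± 1.07)N^(0.57 ± 0.02).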

[10] = cited from earlier work; remark: listed apart in the source
[11] = test system: nucleoli of Arf-null NIH 3T3 mouse fibroblasts; assay: Nucleolar localization after nuclear micro-injection; assay type: cell-based; details: 0.5 mg/mL TR-A1-mini injected into nuclei; 33/42 cells; 4 hour recovery
[12] = molecular target: Hdm2-ABD (Homo sapiens, UniProt Q00987); details: cited from earlier work
[13] = test system: mouse fibroblasts; details: cited from earlier work
[14] = test system: Mdm2; details: cited from earlier work
[15] = test system: 15N-Hdm2-ABD; details: 3 equivalents; cited from earlier work
[16] = test system: 15-residue peptide containing the H1 segment of Hdm2; details: cited from earlier work
[17] = molecular target: Arf-binding domain of Hdm2 (Hdm2-ABD), residues 210-304 (human, UniProt Q00987 210-304); assay: circular dichroism
[18] = 0.5 mM, 20 °C, 10 mM sodium phosphate pH 6.0, 10 mM NaCl, c(s) model

Sequence of Hdm2-ABD (Q00987 210-304): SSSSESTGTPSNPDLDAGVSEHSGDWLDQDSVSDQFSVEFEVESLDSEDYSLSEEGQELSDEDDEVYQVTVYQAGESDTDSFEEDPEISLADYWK
Sequence of Arf-binding domain of Hdm2 (Hdm2-ABD), residues 210-304 (Q00987 210-304): as above

For `CC(C)C[C@H](NC(=O)[C@H](Cc1ccccc1)NC(=O)[C@H](CCCNC(=N)N)NC(=O)[C@H](CCCNC(=N)N)NC(=O)CN)C(=O)N[C@H](C(=O)N[C@H](C(=O)N[C@H](C(=O)N[C@@H](CCCNC(=N)N)C(=O)O)C(C)C)[C@@H](C)O)C(C)C` [A1-mini], the “Δδ13Cα, 1H-1H NOE and heteronuclear NOE differences of 15N-Hdm2-ABD” value ([1]; absence vs presence of A1-mini, data not shown) was “significant differences in these parameters were not detected”, the “1H-15N HSQC resonance intensities of 15N-Hdm2-ABD” value ([1]; in presence of four-fold molar excess A1-mini (Suppl. Fig. 5B)) was “significant reduction in the intensity; also recorded: reduced significantly” and the “co-assembly with Hdm2-ABD deletion variants” value [2] was “complete abrogation of co-assembly”. For the same molecule, the “sedimentation state, isolated” value ([3]; AUC, data not shown) was “sedimented as a monomer”, the “inhibition of BrdU incorporation / cell cycle arrest” value [4] was “did not cause cell cycle arrest; also recorded: No significant differences in the percentage of cells undergoing DNA replication” and the structure in isolation [5] was “intrinsically unstructured”. For the same molecule, the “solubility of peptide/Hdm2-ABD co-assemblies” value [6] was over 1 mM and the “cells with co-localization with Mdm2 in nucleoli” value [7] was 7%.

In the case of (AEAEAKAK)2, the self-assembly [8] is given as “self-assembled into β-strand-rich structures with fibrilar characteristics”.

With “Hdm2-ABD: Hdm2 domain spanning residues 210-304 (Arf-binding domain)” the “frictional ratio (f/f0), isolated” value [3, 18] was 2.18, the “sedimentation coefficient (s), isolated” value [3, 18] was 1.0 S and the “molecular mass by AUC, isolated” value ([3]; 0.5 mM, 20 °C, pH 6.0, 10 mM NaCl) was ~ 10,900 Da. The structure in isolation [5] was “intrinsically unstructured”, the “secondary 13Cα chemical shift values (Δδ13Cα)” value ([5]; free Hdm2-ABD, pH 6.0, 25 °C (Suppl. Fig. 7B)) was “close to zero” and the “radius of hydration (Rh), free” value [9] was 25.7 Å. For the same molecule, the structure in isolation [10] was “intrinsically unstructured in isolation”.

With N-CGGGGGRRFLVTVR-C [TR-A1-mini] the “injected cells with nucleolar localization” value [11] was 79%, the “inhibition of BrdU incorporation / cell cycle arrest” value [4] was “did not inhibit the incorporation of bromo-deoxyuridine (BrdU) into DNA” and the “cells with co-localization with Mdm2 in nucleoli” value [7] was 7%. The “cells with nucleoplasmic Mdm2 and nucleolar TR-A1-mini localization” value ([7]; Fig. 5, nuclear injection) was 93%.

In the case of “mArf-N37: 37-residue intrinsically unstructured N-terminal fragment of p19^Arf (MGRRFLVTVRIQRAGRPLQERVFLVKFVRSRRPRTAS; UniProt Q64364 1-37, looked up, fragment)”, the “Hdm2-ABD concentration at which complete conversion to β-strand occurs” value ([12]; 1 molar equivalent of peptide) is given as at least 10 µM, the cell cycle arrest [13] is given as “exhibited cell cycle arrest activity in vivo” and the “p53-dependent cell cycle arrest” value ([13]; mouse fibroblasts) is given as “caused p53-dependent cell cycle arrest in mouse fibroblasts”. The “binding to Mdm2” value [14] was “bound to Mdm2”, the “co-assembly with Mdm2 in nucleoli” value ([14]; in cells) was “co-assembled specifically with Mdm2 in nucleoli” and the “effect on 15N-Hdm2-ABD resonances” value [15] was “broaden beyond detection”. For the same molecule, the structure in isolation [10] was “intrinsically unstructured in isolation”.

In the case of “residues 1-15 of p14^Arf: peptide corresponding to residues 1-15 of p14^Arf (MVRRFLVTLRIRRAC; UniProt Q8N726 1-15, looked up, fragment)”, the “irreversible assembly into bi-molecular oligomers with Hdm2-ABD” value [12] is given as “irreversibly assembled into bi-molecular oligomers” and the “assembly with 15-residue H1 peptide of Hdm2” value [16] is given as “irreversibly assembled into bi-molecular oligomers”.

For “residues 1-15 of p19^Arf: peptide from the N-terminus of p19^Arf spanning residues 1-15 (MGRRFLVTVRIQRAG; UniProt Q64364 1-15, looked up, fragment)”, the “binding to Hdm2-ABD” value [12] is given as “bound to Hdm2-ABD”.

Molecule GRRFLVTVR [A1-mini, peptide of residues 2-10 of mouse Arf (p19Arf)] has a Kd [17] of about 200 µM.

From article PMC2612038 (Journal of molecular biology, 2008)
